We go through 8 molecules from ChEMBL document CHEMBL1123933, “Specific dopamine D-1 and DA1 properties of 4-(mono- and -dihydroxyphenyl)-1,2,3,4-tetrahydroisoquinoline and its tetrahydrothieno[2,3-c]pyridine analogue” (1987).

The species named for assay [1] is Rattus norvegicus. Put plainly: Compound was evaluated for the stimulation of rat retinal adenylate cyclase by effect of its alkyl length at 10.0 uM dose. In kind it is functional. In short, it runs like this: (§1)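 Retinal homogenate, […], incubated 20 min at 30 °C. Stopped with SDS/ATP/cAMP plus [3H]cAMP recovery tracer and 2 min at 85 °C. [32P]cAMP isolated by Salomon column chromatography.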

The species entered for assay [2] is Rattus norvegicus. Put plainly: Compound was evaluated for the stimulation of rat retinal adenylate cyclase at 1.0 uM dose. Format: functional. In short, it runs like this:
as §1

For assay [3], the species on record is Rattus norvegicus. Put plainly: Compound was evaluated for the stimulation of rat retinal adenylate cyclase by effect of its alkyl length at 100.0 uM dose. In kind it is functional. A digest of the protocol: as §1
Assay [4] is filed under the species Rattus norvegicus. Put plainly: Compound was evaluated for the stimulation of rat retinal adenylate cyclase at 100.0 uM dose. Format: functional. A digest of the protocol: as §1
The species entered for assay [5] is Rattus norvegicus. Put plainly: Compound was evaluated for the stimulation of rat retinal adenylate cyclase by effect of its alkyl length at 0.1 uM dose. Format: functional. A digest of the protocol:
as §1

The species entered for assay [6] is Rattus norvegicus. Put plainly: Compound was evaluated for the stimulation of rat retinal adenylate cyclase at 10.0 uM dose. In kind it is functional. In short, it runs like this:
as §1

The species named for assay [7] is Rattus norvegicus. Put plainly: Compound was evaluated for the stimulation of rat retinal adenylate cyclase at 0.1 uM dose. Format: functional. In short, it runs like this: as §1
Assay [8] is filed under the species Rattus norvegicus. Put plainly: Compound was evaluated for the stimulation of rat retinal adenylate cyclase by effect of its alkyl length at 1.0 uM dose. In kind it is functional. In short, it runs like this: as §1
A further assay is filed under the species Canis familiaris. Put plainly: Compound was evaluated for the stimulation of canine renal artery; Inactive. In kind it is functional, organism-based. The note with it: Canis lupus familiaris.

Calls of active or inactive are those of the source. The calls are words filed in the database; no cut-off is given here.

As for `Oc1ccc(C2CNCc3ccccc32)cc1O` (stereo not given), the Stimulation came to 188% in the assay filed under Rattus norvegicus [1]; 89.6% in the assay filed under Rattus norvegicus [2]; 288.8% in the assay filed under Rattus norvegicus [3]; 198.8% in the assay filed under Rattus norvegicus [4]; 11.5% in the assay listed under Rattus norvegicus [5]; 152.7% in the assay listed under Rattus norvegicus [6]. The figures for the Stimulation in the assay filed under Rattus norvegicus [7] and in the assay listed under Rattus norvegicus [8] were 23.6% and 87.7%, respectively.
For `Oc1ccc(C2CNCc3sccc32)cc1O` (stereo not given), the Stimulation amounted to 160.2% in the assay listed under Rattus norvegicus [2], 207% in the assay filed under Rattus norvegicus [4], 188.6% in the assay filed under Rattus norvegicus [6] and 70.4% in the assay filed under Rattus norvegicus [7].
In the case of `CCN1Cc2ccccc2C(c2ccc(O)c(O)c2)C1` (stereo not given), the Stimulation in the assay listed under Rattus norvegicus [1] is 42.7%; in the assay listed under Rattus norvegicus [3] it was 94.1%; in the assay listed under Rattus norvegicus [5], -8.8%; in the assay filed under Rattus norvegicus [8], -1%.
For the molecule `NCCc1ccc(O)c(O)c1` [DOPAMINE], the Stimulation is 116.2% in the assay listed under Rattus norvegicus [2], 295.3% in the assay filed under Rattus norvegicus [4], 209.8% in the assay filed under Rattus norvegicus [6] and 25.7% in the assay listed under Rattus norvegicus [7].
In the case of `Oc1cccc(C2CNCc3ccccc32)c1` (stereo not given), the results for the Stimulation in the assay listed under Rattus norvegicus [2], in the assay listed under Rattus norvegicus [4] and in the assay filed under Rattus norvegicus [6] were 21%, 81% and 47%, respectively. Further, the result in the assay listed under Canis familiaris was inactive.
Take `CN1Cc2ccccc2C(c2ccc(O)c(O)c2)C1` (stereo not given): the Stimulation in the assay listed under Rattus norvegicus [1] is recorded as 122.6%; in the assay filed under Rattus norvegicus [3] it was 144.9%; in the assay filed under Rattus norvegicus [5], -1.7%; in the assay listed under Rattus norvegicus [8], 46.5%.
For `CCCN1Cc2ccccc2C(c2ccc(O)c(O)c2)C1` (stereo not given), the Stimulation is listed as 11.8% in the assay filed under Rattus norvegicus [1], 46.4% in the assay filed under Rattus norvegicus [3] and -7.7% in the assay filed under Rattus norvegicus [8].
As to `Oc1ccc(C2CNCCc3c2cc(O)c(O)c3Cl)cc1` (stereo not given) [FENOLDOPAM], the Stimulation was determined as 176% in the assay filed under Rattus norvegicus [2], 246% in the assay listed under Rattus norvegicus [4], 201.4% in the assay filed under Rattus norvegicus [6] and 165.1% in the assay listed under Rattus norvegicus [7].
